Measurements reported in ChEMBL document CHEMBL5143722, “Antimicrobial Peptides against Multidrug-Resistant Pseudomonas aeruginosa Biofilm from Cystic Fibrosis Patients” (J Med Chem, 2022).
Active and inactive are the calls of the source. No cut-off for these calls is given here.

Experiments:
Pseudomonas aeruginosa [1] = experiment: Antibiofilm activity against Pseudomonas aeruginosa PAO1 in artificial sputum medium at 100 uM incubated for 24 hrs by resazurin staining based microtiter plate method; format: functional, organism-based
Summary of the method: (§1)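 Washed overnight culture set to OD ~0.05 in BM2, diluted 1:100 into artificial sputum medium (pH 6.9) in 24-well plates. Grown 3 days aerobically at 37 °C with agitation. Peptides (12.5–100 μM) added for 24 h with agitation. Biofilm disrupted by cellulase for 1 h at 37 °C. Resazurin 0.02% for 1–2 h, fluorescence ex 530/em 590 nm; viability as % of untreated wells.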

Pseudomonas aeruginosa [2] = experiment: Antibiofilm activity against Pseudomonas aeruginosa clinical isolate 29 assessed as inhibition of biofilm formation at 1.56 uM incubated for 24 hrs by crystal violet staining based microtiter plate method; format: functional, organism-based
Summary of the method: (§2)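 Washed overnight cultures in BM2 medium at 1 × 10^6 CFU/mL with 2-fold serial peptide dilutions in a U-bottom 96-well plate. Incubated 24 h at 37 °C without agitation. Unattached cells washed off, then 0.1% crystal violet stain read at 590 nm. No-bacteria blanks. Biomass expressed as % of untreated biofilm. At least three biological repeats.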

Pseudomonas aeruginosa [3] = experiment: Antibiofilm activity against Pseudomonas aeruginosa clinical isolate 238 assessed as inhibition of biofilm formation at 1.56 uM incubated for 24 hrs by crystal violet staining based microtiter plate method; format: functional, organism-based; summary of the method: as §2
Pseudomonas aeruginosa [4] = experiment: Antibiofilm activity against Pseudomonas aeruginosa clinical isolate 24 in artificial sputum medium at 100 uM incubated for 24 hrs by resazurin staining based microtiter plate method; format: functional, organism-based; summary of the method: as §1
Pseudomonas aeruginosa [5] = experiment: Antibiofilm activity against Pseudomonas aeruginosa clinical isolate 71 assessed as inhibition of biofilm formation at 1.56 uM incubated for 24 hrs by crystal violet staining based microtiter plate method; format: functional, organism-based; summary of the method: as §2
Pseudomonas aeruginosa [6] = experiment: Antibiofilm activity against Pseudomonas aeruginosa clinical isolate 46 assessed as inhibition of biofilm formation at 1.56 uM incubated for 24 hrs by crystal violet staining based microtiter plate method; format: functional, organism-based; summary of the method: as §2
Pseudomonas aeruginosa [7] = experiment: Bactericidal activity against Pseudomonas aeruginosa clinical isolate 46 derived from cystic fibrosis patient sputum assessed as killing rate at 10 uM measured after 1 hr by time-kill assay relative to control; format: functional
Summary of the method: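 Pooled CF patient sputum diluted 10-fold in 10 mM phosphate buffer (pH 7.0), centrifuged and 0.22 μm filtered. Bacteria at 10^6 CFU/mL in 10% sputum supernatant with 10 μM peptide for 1 h at 37 °C. Diluted and plated on LB agar; colonies counted against untreated plates.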

Pseudomonas aeruginosa [8] = experiment: Antibiofilm activity against Pseudomonas aeruginosa clinical isolate 53 assessed as inhibition of biofilm formation at 1.56 uM incubated for 24 hrs by crystal violet staining based microtiter plate method; format: functional, organism-based; summary of the method: as §2
Pseudomonas aeruginosa [9] = experiment: Induction of biofilm degradation of Pseudomonas aeruginosa clinical isolate 46 derived from cystic fibrosis patient sputum at 1.56 to 50 uM by crystal violet based staining analysis; format: functional; conditions: dose 1.56-50 µM
Summary of the method: (§3)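 Biofilm grown from 1 × 10^6 CFU/mL in pooled CF patient sputum diluted 10-fold with BM2, static, 37 °C, 24 h. Unattached cells rinsed off, then serial peptide dilutions (1.56–50 μM) applied for 1 h. Washed and stained with 0.1% crystal violet, read at 590 nm. Reported as % of untreated biomass, with no-bacteria blanks.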

Pseudomonas aeruginosa [10] = experiment: Induction of biofilm degradation of Pseudomonas aeruginosa clinical isolate 24 derived from cystic fibrosis patient sputum at 1.56 to 50 uM by crystal violet based staining analysis; format: functional; conditions: dose 1.56-50 µM; summary of the method: as §3
Pseudomonas aeruginosa [11] = experiment: Antibiofilm activity against Pseudomonas aeruginosa PAO1 in artificial sputum medium at 50 uM incubated for 24 hrs by resazurin staining based microtiter plate method; format: functional, organism-based; summary of the method: as §1
Pseudomonas aeruginosa [12] = experiment: Antibiofilm activity against Pseudomonas aeruginosa PAO1 assessed as inhibition of biofilm formation at 1.56 uM incubated for 24 hrs by crystal violet staining based microtiter plate method; format: functional, organism-based
Pseudomonas aeruginosa [13] = experiment: Antibiofilm activity against Pseudomonas aeruginosa clinical isolate 24 in artificial sputum medium at 50 uM incubated for 24 hrs by resazurin staining based microtiter plate method; format: functional, organism-based; summary of the method: as §1

Structure (SMILES): CC(C)C[C@H](NC(=O)[C@H](CC(C)C)NC(=O)[C@H](CCCCN)NC(=O)[C@H](CC(C)C)NC(=O)[C@H](CC(C)C)NC(=O)[C@H](CCCCN)NC(=O)[C@H](CCCCN)NC(=O)[C@H](CC(C)C)NC(=O)[C@H](CC(C)C)NC(=O)[C@H](CCCCN)NC(=O)[C@H](CCCCN)NC(=O)[C@H](CC(C)C)NC(=O)[C@H](CC(C)C)NC(=O)[C@H](CCCCN)NC(=O)[C@@H](N)CC(C)C)C(N)=O
- Activity (Pseudomonas aeruginosa [1]): Active
- inhibition (Pseudomonas aeruginosa [2]): Active
- inhibition (Pseudomonas aeruginosa [3]): Active
- Activity (Pseudomonas aeruginosa [4]): Active
- inhibition (Pseudomonas aeruginosa [5]): Active
- inhibition (Pseudomonas aeruginosa [6]): Active
- Activity (Pseudomonas aeruginosa [7]): >97.91%
- inhibition (Pseudomonas aeruginosa [8]): Active
- Activity (Pseudomonas aeruginosa [9]): Active
- Activity (Pseudomonas aeruginosa [10]): Active
- Activity (Pseudomonas aeruginosa [11]): Active
- inhibition (Pseudomonas aeruginosa [12]): Active
- Activity (Pseudomonas aeruginosa [13]): Active
